This note sets out measurements from PubChem BioAssay.

The structures appear in SMILES notation. The source made the active and inactive calls.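 How the source made its calls, unless noted: active means inhibition of the reporter signal at or above 50%; inactive means inhibition below 50%.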

A short description of test [1]: inhibitors of TNFa-induced NFkB p65 translocation, primary screen, imaging, HUVEC, MLSMR starter and 10KST1 sets (AID 438;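 active means inhibition above 20% together with a positive visual image hit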;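 further: compound added about 3h40 before a 20 min TNFalpha stimulation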;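 on inhibition: signal is the nuclear over cytoplasmic p65 intensity ratio per well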). The note with it: HUVEC TNFa-induced p65 nuclear translocation; cell count: measured here: nuclei count (cytotoxicity indicator), at 2.08 µM; inhibition: at 2 µM, stronger effect = higher value, 0% TNFa-plus-vehicle, 100% no-TNFa wells.
Test [2] is described as follows: reduction of polyQ htt aggregates in cells – imaging, exon1htt(103Q)mCFP cells, high-content imaging, primary screen (AID 483;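 active means visual image review flags a hit and inhibition of aggregation exceeds 20%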;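 further: compound exposure lasted 3 days before fixation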;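 on nuclei count: percent of the per-plate median nuclei count of sample wells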). The note with it: exon1htt(103Q)mCFP cell line, aggregate imaging, at 2 µM; inhibition of aggregation: stronger effect = higher value; nuclei count: measured here: cell count, toxicity.
Test [3] is described as follows: endothelial E-selectin expression blockers – imaging, HUVEC, immunofluorescence, MLSMR starter and 10KST1 sets, primary screen (AID 487;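 active means visually confirmed hit in the image check and inhibition above 20%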;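 on inhibition: signal is fraction of cell area covered by stained E-selectin grains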;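 on nuclei count: 100% = median nuclei count of all wells on the same plate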). The conditions noted are these: HUVEC TNFalpha-induced E-selectin immunofluorescence imaging, at 2 µM; inhibition: stronger effect = higher value; nuclei count: measured here: cell number, toxicity.
For test [4], the target named is Voltage-gated potassium channel subunit beta-2 (Rattus norvegicus) (UniProt P62483). The experiment in a line: inhibitors of rat Kvbeta2 reductase activity – biochemical, NADPH fluorescence, primary screen (AID 622;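 active means fluorescence slope higher than the sample average by over 3 SD, cut at about -0.22 in these data, passing the limit was not always enough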;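 further: slope of raw intensity against log time taken from 70 to 1610 s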). The note with it: recombinant KvBeta, 4-cyanobenzaldehyde reduction, at 10 µM, stronger effect = higher value.
Sequence of Voltage-gated potassium channel subunit beta-2 (Rattus norvegicus) (P62483 whole entry, looked up): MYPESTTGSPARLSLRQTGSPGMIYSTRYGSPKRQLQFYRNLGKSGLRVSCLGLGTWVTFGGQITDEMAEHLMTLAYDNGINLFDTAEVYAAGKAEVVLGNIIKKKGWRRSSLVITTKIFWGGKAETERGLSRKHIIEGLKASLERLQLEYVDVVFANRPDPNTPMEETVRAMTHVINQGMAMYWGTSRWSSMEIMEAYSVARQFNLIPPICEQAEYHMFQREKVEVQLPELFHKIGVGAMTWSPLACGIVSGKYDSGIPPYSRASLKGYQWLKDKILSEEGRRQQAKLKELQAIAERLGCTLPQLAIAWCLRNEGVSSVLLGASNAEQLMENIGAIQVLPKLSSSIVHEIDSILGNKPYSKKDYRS
For test [5] the target is unchanged. The experiment in a line: enhancers of rat Kvbeta2 NADPH turnover – biochemical, NADPH fluorescence, primary screen (AID 623;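 active means NADPH fluorescence slope more negative than the mean of all samples by about 3 SD, 99.7% confidence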;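 further: fluorescence intensity change per second fitted from 20 to 320 s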). The note with it: Recombinant KvBeta, NADPH fluorescence decrease slope, 10 min; at 10 µM; stronger effect = lower value.
For test [6], the target named is Alpha-2C adrenergic receptor (Homo sapiens) (UniProt P18825). As to the kind of experiment: compounds altering alpha2C-coupled GIRK flux – cell-based, HEK293 alpha2C/GIRK1/2, thallium flux, primary screen (AID 624;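 active means fluorescence slope after compound addition differing from the mean of all screened samples at 99.7% confidence, in either direction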;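 further: slope of fluorescence ratio to pre-addition baseline per second over 15 to 24 s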). The conditions noted are these: thallium flux BTC fluorescence, at 10 µM, actives lie on both sides.
Sequence of Alpha-2C adrenergic receptor (Homo sapiens) (P18825 whole entry, looked up): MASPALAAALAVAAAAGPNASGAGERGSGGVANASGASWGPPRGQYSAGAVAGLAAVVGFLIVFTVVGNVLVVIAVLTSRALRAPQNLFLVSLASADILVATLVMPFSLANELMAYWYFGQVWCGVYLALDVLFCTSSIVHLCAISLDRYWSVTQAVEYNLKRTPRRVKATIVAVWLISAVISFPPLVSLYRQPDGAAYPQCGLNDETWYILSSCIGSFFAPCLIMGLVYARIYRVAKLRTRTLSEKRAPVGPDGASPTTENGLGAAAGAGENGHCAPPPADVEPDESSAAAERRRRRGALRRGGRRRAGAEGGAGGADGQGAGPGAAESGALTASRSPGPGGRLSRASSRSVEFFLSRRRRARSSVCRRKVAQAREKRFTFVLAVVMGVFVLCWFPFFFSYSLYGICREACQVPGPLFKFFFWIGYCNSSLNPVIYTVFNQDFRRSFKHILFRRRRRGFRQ
Test [7] is described as follows: inhibitors of larval lipid processing in zebrafish, primary screen, whole organism, PED6 fluorescence, gall bladder and intestine (AID 686;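 active means a full or partial loss of lipid-probe fluorescence in the fish gall bladder, intestine or both, judged by eye; inactive means no fluorescence loss, or compound toxic to the fish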;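 further: larvae 5 to 7 days old with five fish per well; signal comes from phospholipase A2 cleavage of quenched PED6 carried via bile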). The note with it: Zebrafish larvae PED6 lipid processing, fluorescence scoring; screened at 20 µM (by protocol). The essentials: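 System: live zebrafish larvae aged 5-7 days, whole organism; measure: graded gall bladder and intestinal fluorescence inhibition per well; incubation: overnight exposure; reagent: ingested quenched lipid PED6 at 100 nM; signal: By-eye fluorescence microscopy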

Test [8] is described as follows: blockers of RIG-like receptor reporter activation – cell-based, Sendai virus stimulus, luciferase, 10K MLSCN set, TLR/RLR signaling modifier project, primary screen (AID 602276;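 active means inhibition at or above 50% at 10 µM; inactive means inhibition below 50%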;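 further: firefly luciferase from ISG56 promoter only with Renilla not read in this screen; 0% = Sendai virus plus DMSO and 100% = medium plus DMSO without virus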). The note with it: HEK293 RL24 IRF3 luciferase reporter, at 10 µM, stronger effect = higher value. Background: Reporter assays use an easily measured gene product as a stand-in for the process of interest.

A short description of test [9]: TLR3 IRF3 reporter activation blockers – cell-based, poly I:C stimulus, luciferase, 10K MLSCN set, primary screen (AID 602277). The conditions noted are these: HEK293-TLR3 RL24 IRF3 luciferase reporter, at 10 µM, stronger effect = higher value.

As for `CCOC(=O)c1sc(NC(=O)CSc2ncn(-c3ccccc3)n2)nc1C`, the cell count in test [1] is 527. Also, the inhibition was -6.5% (inactive) in test [1], -8% (inactive) in test [3], 13.7% (inactive) in test [8] and 13% (inactive) in test [9]. Besides, the inhibition of aggregation in test [2] was 14.5% (inactive). For the same molecule, the figures for the nuclei count in test [2] and in [3] were 102% and 69.6%, respectively. Further, the fluorescence slope in test [4] is -0.363 (inactive). Besides, the NADPH fluorescence slope in test [5] was 2.2e-05 (inactive). In addition, the slope in [6] is 0.00535 (inactive). For the same molecule, the result in test [7] was inactive.
`CCOc1ccc(NC(=O)COC(=O)Cn2cnnn2)cc1OCC`: the cell count in test [1] is 373. For the same molecule, the inhibition in test [1] is -19.6% (inactive); in [3] it was 33.9% (inactive); in test [8] it was 10.8% (inactive); in test [9] it was 9.82% (inactive). The inhibition of aggregation in [2] is 11.4% (inactive). The nuclei count in [2] was 57.8%; in [3], 72.6%. In addition, the fluorescence slope in [4] was -0.468 (inactive). The NADPH fluorescence slope in test [5] is -2.6e-05 (inactive). The slope in [6] is 0.00481 (inactive). Moreover, the outcome in [7] was inactive.
On to `CCn1cnc2sc(C(=O)Nc3ccc4c(c3)OCO4)c(C)c2c1=O`, for which the cell count in test [1] was found to be 473. Besides, the inhibition in test [1] was -14.7% (inactive); in test [3], -47.6% (inactive); in test [8] it was -47.3% (inactive); in [9], -111% (inactive). Also, the inhibition of aggregation in test [2] is 7.4% (inactive). Moreover, the nuclei count in test [2] worked out at 102%; in [3], 90.6%. For the same molecule, the fluorescence slope in test [4] was -0.361 (inactive). Besides, the NADPH fluorescence slope in test [5] is -7e-05 (inactive). Besides, in [6], the slope was 0.00678 (inactive). The call in [7] was inactive.
On to `C1=C(CCNc2ncnc3c2cnn3-c2ccccc2)CCCC1`, for which the cell count in [1] came out at 355. In addition, the inhibition is 2.8% (inactive) in [1], -22.4% (inactive) in test [3], -36.5% (inactive) in test [8] and -142% (inactive) in [9]. Moreover, in test [2], the inhibition of aggregation was 17.1% (inactive). In addition, the figures for the nuclei count in test [2] and in test [3] were 91.5% and 124%, respectively. Further, the fluorescence slope in test [4] was -0.375 (inactive). Besides, the NADPH fluorescence slope in test [5] was -6.3e-05 (inactive). Moreover, in test [6], the slope is 0.00514 (inactive). Also, in test [7], the molecule was called inactive.
Regarding `Cc1c(CNCc2cccs2)c(C(=O)O)c(C)n1Cc1ccccc1`, the cell count in [1] amounted to 451. Besides, the inhibition was 5.5% (inactive) in [1], -30.9% (inactive) in test [3], 18.8% (inactive) in test [8] and 17% (inactive) in test [9]. In addition, the inhibition of aggregation in test [2] is 3.1% (inactive). Moreover, the results for the nuclei count in test [2] and in test [3] were 115% and 101%, respectively. Besides, the fluorescence slope in [4] is -0.454 (inactive). In addition, the NADPH fluorescence slope in [5] is -7.6e-05 (inactive). The slope in test [6] is 0.00618 (inactive). Also, the result in [7] was inactive.
For the molecule `Cc1nn(-c2ccccc2)c2[nH]c(C(F)(F)F)cc(=O)c12`, the cell count in test [1] is 364. Also, the inhibition in test [1] was 0.7% (inactive); in [3], -10.5% (inactive); in [8], 5.93% (inactive); in test [9], -1.53% (inactive). Besides, the inhibition of aggregation in test [2] was 17.9% (inactive). The nuclei count in test [2] amounted to 103%; in [3], 97.8%. For the same molecule, the fluorescence slope in test [4] was -0.411 (inactive). In addition, the NADPH fluorescence slope in [5] is -4.4e-05 (inactive). Besides, the slope in [6] is 0.00725 (inactive). Further, the molecule was classed as inactive in test [7].
Regarding `N#CCc1ccc(NC(=O)Nc2cccc(Cl)c2)cc1`, in test [1], the cell count amounted to 321. Besides, the inhibition is -8.6% (inactive) in test [1], -112% (inactive) in [3], -26.8% (inactive) in [8] and -62.7% (inactive) in test [9]. Further, the inhibition of aggregation in test [2] was -19.9% (inactive). In addition, the nuclei count in test [2] came out at 85.4%; in test [3] it was 137%. The fluorescence slope in test [4] was -0.46 (inactive). The NADPH fluorescence slope in test [5] was -5.6e-05 (inactive). In test [6], the slope was 0.00505 (inactive). For the same molecule, in [7], the outcome was inactive.
Turning to `O=C(Nc1ccccc1Cl)c1c(F)c(F)c(F)c(F)c1F`, in test [1], the cell count was 407. Moreover, the inhibition was 5.5% (inactive) in test [1], -166% (inactive) in test [3], -7.6% (inactive) in test [8] and -12.7% (inactive) in [9]. Also, the inhibition of aggregation in test [2] is 2.9% (inactive). Besides, the nuclei count in test [2] worked out at 103%; in [3], 116%. In addition, the fluorescence slope in test [4] was -0.479 (inactive). Besides, the NADPH fluorescence slope in test [5] is -3e-05 (inactive). In test [6], the slope was 0.00592 (inactive). In addition, the molecule was classed as inactive in test [7].
Take `COc1ccc(-c2nnc(SCc3nnc(-c4ccc(Cl)cc4)o3)n2-c2ccccc2)cc1`: the cell count in [1] is 565. The inhibition is -13.6% (inactive) in test [1], 17.2% (inactive) in test [3], -45% (inactive) in [8] and -62.8% (inactive) in test [9]. Besides, in test [2], the inhibition of aggregation is 12.1% (inactive). The figures for the nuclei count in test [2] and in test [3] were 106% and 138%, respectively. Besides, the fluorescence slope in test [4] is -0.398 (inactive). Moreover, the NADPH fluorescence slope in test [5] is -6.2e-05 (inactive). In addition, the slope in test [6] is 0.00535 (inactive). Further, the result in test [7] was inactive.
As to `COc1cccc(NC(=O)N(CCCN2CCOCC2)C(C)c2cc3cccc(OC)c3o2)c1` (stereo not given), in test [1], the cell count turned out to be 863. In addition, the inhibition was 5% (inactive) in test [1], -93.2% (inactive) in test [3], 16.5% (inactive) in test [8] and 34.8% (inactive) in [9]. Also, the inhibition of aggregation in test [2] was -3.4% (inactive). Besides, the nuclei count was 106% in test [2] and 132% in test [3]. Besides, the fluorescence slope in test [4] was -0.433 (inactive). Besides, in test [5], the NADPH fluorescence slope was -6.3e-05 (inactive). The slope in test [6] was 0.00436 (inactive). The molecule was classed as inactive in test [7].

As a reminder, the inhibition is the relative decrease from the control value, in per cent.
